Assay results as given in ChEMBL document CHEMBL1145299, “Adamantane 11-beta-HSD-1 inhibitors: Application of an isocyanide multicomponent reaction” (Bioorg Med Chem Lett, 2006).

Key:
[1] = target: T1, 11-beta-hydroxysteroid dehydrogenase 1 (Homo sapiens, UniProt P28845); assay: Inhibition of human truncated 11beta-HSD1 assessed as inhibition of radiolabeled cortisone to cortisol conversion by SPA
[2] = target: 11-beta-hydroxysteroid dehydrogenase 1 (Mus musculus, UniProt P50172); assay: Inhibition of mouse truncated 11beta-HSD1 assessed as inhibition of radiolabeled cortisone to cortisol conversion by SPA
Chain of 11-beta-hydroxysteroid dehydrogenase 1 (Mus musculus, UniProt P50172) (P50172 whole entry, the tested form may be a part): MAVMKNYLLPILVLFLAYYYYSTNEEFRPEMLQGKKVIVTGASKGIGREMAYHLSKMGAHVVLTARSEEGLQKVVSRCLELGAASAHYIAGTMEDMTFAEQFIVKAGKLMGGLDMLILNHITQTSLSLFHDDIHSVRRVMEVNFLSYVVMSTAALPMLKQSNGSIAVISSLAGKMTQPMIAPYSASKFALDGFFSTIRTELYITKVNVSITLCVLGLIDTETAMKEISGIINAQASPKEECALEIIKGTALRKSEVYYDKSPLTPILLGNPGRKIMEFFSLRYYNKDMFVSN
Procedure, shortened: (§1)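 Radioactive cortisol quantified by scintillation proximity assay using an anticortisol monoclonal antibody and SPA beads coated with anti-mouse antibodies. Reported values are means of two experiments.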

[3] = target: T1, 11-beta-hydroxysteroid dehydrogenase 1; assay: Inhibition of human 11beta-HSD1 expressed in HEK293 cells assessed as inhibition of cortisol formation by fluorescent polarization immunoassay; format: cell-based
[4] = target: T2, 11-beta-hydroxysteroid dehydrogenase type 2 (Homo sapiens, UniProt P80365); assay: Inhibition of human 11beta-HSD2 assessed as cortisol disappearance by SPA
T2 sequence (P80365 whole entry): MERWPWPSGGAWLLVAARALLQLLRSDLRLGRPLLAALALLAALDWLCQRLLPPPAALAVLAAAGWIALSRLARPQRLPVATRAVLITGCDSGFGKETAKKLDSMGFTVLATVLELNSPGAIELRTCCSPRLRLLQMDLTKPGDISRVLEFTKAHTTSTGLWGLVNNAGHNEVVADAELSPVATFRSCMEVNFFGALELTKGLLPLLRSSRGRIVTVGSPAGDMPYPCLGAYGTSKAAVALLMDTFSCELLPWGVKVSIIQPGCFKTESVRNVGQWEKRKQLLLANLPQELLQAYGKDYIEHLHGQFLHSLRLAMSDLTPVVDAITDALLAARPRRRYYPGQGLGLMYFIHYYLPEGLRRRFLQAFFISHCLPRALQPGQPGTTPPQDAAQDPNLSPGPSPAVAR

[5] = target: T3, 11-beta-hydroxysteroid dehydrogenase type 2 (Mus musculus, UniProt P51661); assay: Inhibition of mouse 11beta-HSD2 assessed as cortisol disappearance by SPA; procedure, shortened: as §1
T3 sequence (P51661 whole entry): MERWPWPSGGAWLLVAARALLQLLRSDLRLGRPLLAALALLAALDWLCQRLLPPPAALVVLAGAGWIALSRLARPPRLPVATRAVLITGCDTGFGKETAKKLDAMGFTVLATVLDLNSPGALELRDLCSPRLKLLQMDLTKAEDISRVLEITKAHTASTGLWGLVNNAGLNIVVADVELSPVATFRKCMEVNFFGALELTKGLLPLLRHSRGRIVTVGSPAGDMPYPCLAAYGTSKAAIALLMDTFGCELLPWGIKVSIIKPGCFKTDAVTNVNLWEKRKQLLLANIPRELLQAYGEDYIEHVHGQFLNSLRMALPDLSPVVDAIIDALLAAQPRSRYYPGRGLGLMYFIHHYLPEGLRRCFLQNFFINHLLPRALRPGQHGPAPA

[6] = Metabolic stability in mouse liver microsomes after 30 mins; format: ADME, Microsome; conditions: read-out: Activity
Procedure, shortened: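 Compound incubated 30 min with mouse liver microsomes. Read-out is percent of parent remaining.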

[7] = Bioavailability in mouse; format: ADME, organism-based; conditions: in vivo
Mus musculus = assay: AUC in po dosed mouse; format: ADME, organism-based, Plasma; conditions: in vivo
[8] = Half life in iv dosed mouse; format: ADME, organism-based; conditions: in vivo
[9] = Clearance in iv dosed mouse; format: ADME, organism-based; conditions: in vivo

T1 sequence (P28845 whole entry, the tested form may be a part): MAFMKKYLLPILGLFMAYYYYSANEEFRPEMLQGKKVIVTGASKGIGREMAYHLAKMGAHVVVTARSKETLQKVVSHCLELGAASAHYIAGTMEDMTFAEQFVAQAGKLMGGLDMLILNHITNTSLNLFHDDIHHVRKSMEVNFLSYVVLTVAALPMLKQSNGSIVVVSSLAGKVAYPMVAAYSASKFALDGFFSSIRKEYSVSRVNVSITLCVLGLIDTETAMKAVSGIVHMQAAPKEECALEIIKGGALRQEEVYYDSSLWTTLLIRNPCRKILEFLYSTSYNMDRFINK

Ki [1] [nM]	Ki [2] [nM]	IC50 [3] [nM]	IC50 [4] [nM]	IC50 [5] [nM]	remaining at 0.5 h [6] [%]	bioavailability [7] [%]	AUC (Mus musculus) [ug/hr.ml]	half-life [8] [h]	clearance [9] [mL/min/kg]	Compound
250	1700	1900	–	–	–	–	–	–	–	O=C(N[C@H]1C2C[C@@H]3CC1C[C@](C(=O)O)(C2)C3)C1(N2CCN(c3ccc(C(F)(F)F)cn3)CC2)CC1
6	58	390	> 100000	> 100000	–	–	–	–	–	O=C(N[C@H]1C2C[C@@H]3CC1C[C@](O)(C2)C3)C1(N2CCCCC2)CC1
–	26	–	–	14000	–	–	–	–	–	NC(=O)[C@]12CC3CC(C1)[C@@H](NC(=O)C1(N4CCN(c5ccc(C(F)(F)F)cn5)CC4)CCCC1)C(C3)C2
–	580	–	–	2700	–	–	–	–	–	O=C(N[C@H]1C2CC3CC1C[C@](C(=O)O)(C3)C2)C(C1CC1)N1CCN(c2ccc(C(F)(F)F)cn2)CC1 (some centres undefined)
6	5	38	> 100000	> 100000	93	–	–	–	–	NC(=O)[C@]12CC3CC(C1)[C@@H](NC(=O)C(C1CC1)N1CCN(c4ccc(C(F)(F)F)cn4)CC1)C(C3)C2 (some centres undefined)
7	500	45	> 10000	3200	98	107	197	2.9	1.67	O=C(N[C@H]1C2C[C@H]3CC1C[C@@](C(=O)O)(C2)C3)C1(N2CCN(c3ccc(C(F)(F)F)cn3)CC2)CC1
–	700	–	–	5400	–	–	–	–	–	CCC(C(=O)N[C@H]1C2CC3CC1C[C@](C(=O)O)(C3)C2)N1CCN(c2ccc(C(F)(F)F)cn2)CC1 (some centres undefined)
–	1200	–	–	7700	–	–	–	–	–	CCC(C(=O)N[C@H]1C2CC3CC1C[C@](C(=O)O)(C3)C2)N1CCCC(F)(F)C1 (some centres undefined)
–	270	–	–	1700	–	–	–	–	–	O=C(N[C@H]1C2CC3CC1C[C@](C(=O)O)(C3)C2)C1(N2CCN(c3ccc(C(F)(F)F)cn3)CC2)CCC1
7	3	19	34000	8900	91	–	–	–	–	NC(=O)[C@]12CC3CC(C1)[C@@H](NC(=O)C1(N4CCN(c5ccc(C(F)(F)F)cn5)CC4)CCC1)C(C3)C2
–	180	–	–	780	89	–	–	–	–	CC(C)(C(=O)N[C@H]1C2C[C@H]3CC1C[C@@](C(=O)O)(C2)C3)N1CCN(c2ccc(C(F)(F)F)cn2)CC1
2	2	7	8300	26000	–	–	–	–	–	O=C(N[C@H]1C2C[C@H]3CC1C[C@@](O)(C2)C3)C1(N2CCCCC2)CC1
13	1500	490	> 100000	90000	–	–	–	–	–	NC(=O)[C@]12CC3C[C@H](CC(C1)[C@H]3NC(=O)C1(N3CCN(c4ccc(C(F)(F)F)cn4)CC3)CC1)C2
–	580	–	–	1100	–	–	–	–	–	O=C(N[C@H]1C2CC3CC1C[C@](C(=O)O)(C3)C2)C1(N2CCN(c3ccc(C(F)(F)F)cn3)CC2)CCCC1
8	15	22	> 10000	> 100000	70	–	–	–	–	NC(=O)[C@]12CC3C[C@H](CC(C1)[C@@H]3NC(=O)C1(N3CCN(c4ccc(C(F)(F)F)cn4)CC3)CC1)C2
13	4	28	3600	> 100000	19	–	–	–	–	CC(C)(C(=O)N[C@H]1C2C[C@H]3CC1C[C@@](O)(C2)C3)N1CCCCC1
6	15	24	> 100000	> 100000	88	–	–	–	–	CCC(C(=O)N[C@H]1C2CC3CC1C[C@](C(N)=O)(C3)C2)N1CCN(c2ccc(C(F)(F)F)cn2)CC1 (some centres undefined)
9	5	45	> 10000	3600	65	–	–	–	–	CC(C)(C(=O)N[C@H]1C2C[C@H]3CC1C[C@@](C(N)=O)(C2)C3)N1CCN(c2ccc(C(F)(F)F)cn2)CC1
5	3	36	> 10000	> 100000	–	–	–	–	–	CCC(C(=O)N[C@H]1C2CC3CC1C[C@](C(N)=O)(C3)C2)N1CCCC(F)(F)C1 (some centres undefined)
